The target of experiment [1] is T1, G-protein coupled receptor 35 (Homo sapiens, UniProt Q9HC97). The experiment can be described thus: Agonist activity at GPR35 in human HT-29 cells assessed as desensitization of 1 uM zaprinast-induced DMR after 1 hr by dynamic mass redistribution assay. The class given is functional, cell-based.
A further experiment deals with HT-29. In words: Induction of dynamic mass redistribution in human HT-29 cells transfected with receptor-targeting iRNA-based shRNA for GPR35 knock out at 10 uM. The class given is functional, cell-based. Put shortly: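 HT-29 seeded on biosensor plates at 5000 cells/well, 24 h at 37 °C. Transiently transfected with GFP-tagged shRNA plasmids against human GPR35, or control plasmid, at 0.05 μg DNA per well. Medium changed on day 3. About 48 h post-transfection, DMR agonist assay run with compounds at 10 μM, four replicates.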

Experiment [2] has as its target T1, G-protein coupled receptor 35. In words: Agonist activity at GPR35 in human HT-29 cells after 1 hr by dynamic mass redistribution assay. The class given is functional, cell-based. In short, it runs like this:
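HT-29 monolayer grown overnight on resonant waveguide grating biosensor plates. Cells washed twice, held in HBSS (20 mM Hepes, pH 7.1) for 1 h at 26 °C, then a 2 min baseline taken before compound addition. Response recorded as resonant wavelength shift (pm) over 1 h. Compounds diluted from 10 mM DMSO stocks.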

Experiment [3] has the same target. The experiment can be described thus: Agonist activity at GPR35 in human HT-29 cells after 1 hr by dynamic mass redistribution assay in presence of 64 uM GPR35 antagonist SPB05142. The class given is functional, cell-based.
The target is the same in experiment [4]. In words: Agonist activity at GPR35 in human U20S cells expressing beta-lactamase and GPR35-GA14-VP16 transcription factor fusion protein assessed as transcriptional activation after 5 hrs by tango beta-arrestin translocation reporter assay. The class given is functional, cell-based, U2OS. In short, it runs like this:
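Tango GPR35-bla U2OS cells, which express GPR35–TEV site–Gal4-VP16 and β-arrestin/TEV protease, seeded at 10000 cells/well and cultured overnight. Ligand stimulation for 5 h at 37 °C/5% CO2, then 2 h with LiveBLAzer FRET B/G substrate.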

Experiment [5] has the same target. The experiment can be described thus: Agonist activity at GPR35 in human HT-29 cells after 1 hr by dynamic mass redistribution assay in presence of GPR35 antagonist SPB05142. The class given is functional, cell-based.
Experiment [6] shares this target. In words: Agonist activity at GPR35 in human U20S cells expressing beta-lactamase and GPR35-GA14-VP16 transcription factor fusion protein assessed as transcriptional activation after 5 hrs by tango beta-arrestin translocation reporter assay relative to zaprinast. The class given is functional, cell-based. The conditions noted are these: U2OS. Put shortly: (§1)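 Tango GPR35-bla U2OS cells, which express GPR35–TEV site–Gal4-VP16 and β-arrestin/TEV protease, seeded at 10000 cells/well and cultured overnight. Ligand stimulation for 5 h at 37 °C/5% CO2, then 2 h with LiveBLAzer FRET B/G substrate. Coumarin:fluorescein ratio read as reporter response, doses up to 128 μM, n = 4.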

For experiment [7] the target is unchanged. In words: Agonist activity at GPR35 in human HT-29 cells assessed as receptor internalization at 1 uM after 1 hr by fluorescence imaging. The class given is functional, cell-based. Put shortly:
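HT-29 seeded in chamber slides at 10000 cells/well and grown 24 h at 37 °C. Cells exposed to compound or DMSO for 1 h at 37 °C, fixed in 4% formaldehyde, then blocked and permeabilized. Stained with anti-GPR35 (intracellular domain, 1:500, 24 h), then a fluorescent secondary antibody (1:500, 1 h, room temperature). GPR35 location assessed by confocal imaging.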

Experiment [8] has the same target. In words: Agonist activity at GPR35 in human HT-29 cells after 1 hr by dynamic mass redistribution assay relative to zaprinast. The class given is functional, cell-based. Details: concentration or dose not given beside the values. Put shortly: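 HT-29 monolayer grown overnight on resonant waveguide grating biosensor plates. Cells washed twice, held in HBSS (20 mM Hepes, pH 7.1) for 1 h at 26 °C, then a 2 min baseline taken before compound addition. Response recorded as resonant wavelength shift (pm) over 1 h. […] Compounds diluted from 10 mM DMSO stocks.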

Experiment [9] shares this target. In words: Agonist activity at GPR35 in human U20S cells expressing beta-lactamase and GPR35-GA14-VP16 transcription factor fusion protein assessed as transcriptional activation up to 128 uM after 5 hrs by tango beta-arrestin translocation reporter assay. The class given is functional, cell-based. The conditions noted are these: U2OS. In short, it runs like this: as §1

The source made the active and inactive calls. The calls are words filed in the database; no cut-off is given here. A value given as a limit tells only on which side of the number the result lay.

T1 sequence (Q9HC97 whole entry): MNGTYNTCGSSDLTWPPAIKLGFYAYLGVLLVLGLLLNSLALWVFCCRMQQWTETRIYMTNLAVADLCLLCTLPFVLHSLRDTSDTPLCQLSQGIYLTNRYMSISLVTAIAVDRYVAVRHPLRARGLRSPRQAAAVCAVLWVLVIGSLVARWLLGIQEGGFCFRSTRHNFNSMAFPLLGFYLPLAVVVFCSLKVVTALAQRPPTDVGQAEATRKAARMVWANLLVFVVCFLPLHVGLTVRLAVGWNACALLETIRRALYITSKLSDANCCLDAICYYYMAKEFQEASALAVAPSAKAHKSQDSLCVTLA

Take `Cc1c(C(=O)O)sc2c(Br)csc12`: the IC50 in experiment [1] came out at 0.11 µM. Besides, the outcome (with HT-29; in experiment [3]; in [5]) was inactive. The EC50 is 0.064 µM in [2] and 15 µM in experiment [4] (read-out: EC50). Further, the Activity stood at 104% in [6] and 105% in experiment [8]. Further, the result in experiment [7] was Active.

For the compound `CC1=C(C#N)C(=C(C#N)C#N)OC1(C)C`, in experiment [1], the IC50 amounted to 12.1 µM. For the same compound, the outcome (in the experiment on HT-29; in experiment [3]; in [5]) was inactive. Also, the concentration giving a half-maximal response (EC50) in experiment [2] is 17.1 µM; in experiment [4] (read-out: EC50) it was more than 50 µM. The result in [6] was Active. In addition, the Activity in experiment [8] turned out to be 87%.

As to `CCCCCCCCc1c(C(=O)O)sc2c(Br)csc12`, in experiment [1], the IC50 was found to be 1.05 µM. The values for the EC50 in experiment [2] and in experiment [4] (read-out: EC50) were 1.46 µM and more than 50 µM, respectively. The result in experiment [3] and in experiment [5] was inactive. Besides, the Activity in [6] was determined as 8%; in [8], 103%.

For the compound `O=C(O)c1cc2sccc2s1`, the IC50 in [1] stood at 57 µM. Further, the results for the EC50 in [2] and in [4] (u2os) were 42.4 µM and “Not Active”, respectively.

Regarding `CCCCCCCCCCCCCCCc1c(C(=O)O)sc2c(Br)csc12`, the IC50 in experiment [1] was 5.92 µM. Also, the EC50 is 4.56 µM in experiment [2] and “Not Active” in experiment [4] (u2os).

As for `CCOC(=O)c1sc2c(Br)csc2c1C`, the EC50 result in [4] (u2os) is “Not Active”.

In the case of `CCCCCCCCCCCc1c(C(=O)O)sc2c(Br)csc12`, in experiment [1], the IC50 was determined as 0.57 µM. Further, the EC50 in experiment [2] is 1.89 µM; in experiment [4] (read-out: EC50) it was 22.7 µM. In addition, the result in experiment [3] and in [5] was inactive. The results for the Activity in [6] and in [8] were 55% and 87%, respectively.

With `Cc1csc2c1sc1cc(C(=O)O)sc12`, the IC50 in [1] was found to be 6.07 µM. The result with HT-29 was inactive. Further, the EC50 was 6 µM in [2] and more than 50 µM in [4] (read-out: EC50). The outcome in experiment [3] and in experiment [5] was Active. Further, the figures for the Activity in experiment [6] and in experiment [8] were 19% and 118%, respectively.

For the compound `CCCOc1ccccc1-c1nc2[nH]nnc2c(=O)[nH]1`, in the experiment on HT-29, the result was inactive.

As to `CCCCCCCCCCCCCc1c(C(=O)O)sc2c(Br)csc12`, the result in [9], in [3], in experiment [5] and in experiment [6] was inactive. The IC50 in experiment [1] worked out at 1.87 µM. The results for the EC50 in experiment [2] and in experiment [4] (u2os) were 2.31 µM and “Not Active”, respectively. In addition, in experiment [8], the Activity came to 77%.

With `CC1=C(C#N)C(=C(C#N)C#N)OC1(C)c1c(F)c(F)c(F)c(F)c1F` (configuration not stated), in experiment [1], the concentration for half-maximal inhibition (IC50) turned out to be 4.48 µM. Moreover, the results for the EC50 in experiment [2] and in experiment [4] (u2os) were 3.35 µM and “Not Active”, respectively.

Consider `CC1=C(C#N)C(=C(C#N)C#N)OC1(C)c1ccc(Cl)c(Cl)c1` (configuration not stated), for which the half-maximal inhibitory concentration (IC50) in experiment [1] turned out to be 0.06 µM. Further, the result (in the experiment on HT-29; in experiment [3]; in experiment [5]) was inactive. Besides, the figures for the concentration for a half-maximal effect (EC50) in experiment [2] and in [4] (read-out: EC50) were 0.032 µM and 10.2 µM, respectively. Further, the Activity in experiment [6] was found to be 29%; in [8] it was 97%.

On to `CCCCc1ccc(C2(C)OC(=C(C#N)C#N)C(C#N)=C2C)cc1` (configuration not stated), for which, in [1], the IC50 stood at 6.4 µM. Besides, the results for the 50% effective concentration (EC50) in [2] and in [4] (u2os) were 15.3 µM and “Not Active”, respectively.

In the case of `CC1=C(C#N)C(=C(C#N)C#N)OC12CCCCC2`, the half-maximal inhibitory concentration (IC50) in [1] turned out to be 16.4 µM. Moreover, the EC50 in experiment [2] was 45.9 µM; in experiment [4] (read-out: EC50) it was more than 50 µM. Moreover, the outcome in experiment [3], in experiment [5] and in experiment [6] was Active. Besides, in [8], the Activity turned out to be 106%.

`CC1=C(C#N)C(=C(C#N)C#N)OC1(C)c1ccc(F)cc1F` (configuration not stated): in experiment [1], the IC50 was determined as 48.9 µM. In addition, the EC50 in experiment [2] is 53.9 µM; in experiment [4] (u2os), “Not Active”.

As to `CC1=C(C#N)C(=C(C#N)C#N)OC1(C)c1ccc(Cl)c(Cl)c1Cl` (configuration not stated), the outcome in experiment [9] was inactive. In addition, in experiment [1], the IC50 was determined as 10.3 µM. In [2], the EC50 turned out to be 11.1 µM. For the same compound, the outcome in experiment [3] and in experiment [5] was Active. Further, in experiment [8], the Activity was determined as 90%.

On to `CC1=C(C#N)C(=C(C#N)C#N)OC12c1ccccc1-c1ccccc12`, for which the result in experiment [9], in experiment [3] and in experiment [5] was inactive. Besides, the 50% inhibitory concentration (IC50) in [1] stood at 21.6 µM. The same compound gave an EC50 in experiment [2] of 6.6 µM. Moreover, the Activity in [8] stood at 90%.

As for `CCCCCCc1c(C(=O)O)sc2ccsc12`, the IC50 in experiment [1] amounted to 1.49 µM. In addition, the EC50 was 3.44 µM in [2] and more than 50 µM in experiment [4] (read-out: EC50). Moreover, the outcome in experiment [3] and in [5] was Active. The results for the Activity in experiment [6] and in experiment [8] were 20% and 99%, respectively.

In the case of `CC1=C(C#N)C(=C(C#N)C#N)OC1(c1ccccc1)C(F)(F)F` (configuration not stated), in [1], the IC50 amounted to 1.94 µM. Further, the EC50 in experiment [2] is 3.5 µM; in [4] (read-out: EC50), more than 50 µM. Besides, the result in experiment [3] and in [5] was inactive. The Activity was found to be 14% in experiment [6] and 99% in experiment [8].

With `CCCCCCc1csc2cc(C(=O)O)sc12`, the IC50 in experiment [1] turned out to be 4.69 µM. Moreover, the 50% effective concentration (EC50) in experiment [2] is 9.4 µM; in experiment [4] (read-out: EC50), more than 50 µM. Besides, the outcome in [3] and in [5] was inactive. The Activity in [6] came out at 9%; in experiment [8], 103%.

One may read the IC50 as the concentration that gives 50% inhibition. The term EC50 denotes the concentration that produces a half-maximal response.

The values are drawn from ChEMBL document CHEMBL1914282 (J Med Chem, 2011).
